{
  "source": "paper PMC10634270",
  "about": "(ACS Omega, 2023)",
  "key": {"[1]": {"test": "Antioxidant ABTS decolorization assay", "settings": "relative to ascorbic acid", "outline": "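Antioxidant capacity is read as ABTS radical decolorization. It is expressed relative to ascorbic acid as ascorbic acid equivalents in mol mol–1. Values are given with standard deviation.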"}, "[2]": {"test_system": "Hs27 fibroblasts", "test": "Cell viability MTT assay on Hs27 fibroblasts", "assay_type": "cell-based, human", "settings": "for cytotoxicity against Hs27 fibroblasts (in words): either human cell line", "outline": "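In vitro viability screen on Hs27 human fibroblasts, the same cells that serve as hosts in the parasite proliferation assay. IC50 is reported with confidence intervals.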"}, "[3]": {"test_system": "HeLa wt cells", "test": "Cell viability MTT assay on HeLa wt cells", "assay_type": "cell-based, human", "settings": "for cytotoxicity against HeLa cells (in words): either human cell line"}, "[4]": {"test": "Stability experiments in DMSO", "assay_type": "physicochemical", "settings": "up to 40 °C, over 24 h"}},
  "data": [
    {"smiles": "COc1ccc(-c2cc(=O)c3c(OC)cc(C)c(-c4c(C)cc(OC)c5c(=O)cc(-c6ccc(OC)cc6)oc45)c3o2)cc1", "note": "[9aa, rac-5,5′-Dimethoxy-2,2′-bis(4-methoxyphenyl)-7,7′-dimethyl-4H,4′H-[8,8′-bichromene]-4,4′-dione]", "values": [
      {"measurement": "ascorbic acid equivalent antioxidant capacity (AEAC)", "setting": "[1]", "result": "0.25 equiv ascorbic acid [mol mol^–1]"}
    ]},
    {"smiles": "COc1cc(OC)c2c(=O)cc(-c3ccc(C(F)(F)F)cc3)oc2c1", "note": "[8bd, 5,7-Dimethoxy-2-(4-(trifluoromethyl)phenyl)-4H-chromen-4-one]", "values": [
      {"measurement": "cytotoxicity against Hs27 fibroblasts (in words)", "setting": "[2]", "result": "noncytotoxic"},
      {"measurement": "cytotoxicity against HeLa cells (in words)", "setting": "[3]", "result": "noncytotoxic"}
    ]},
    {"smiles": "Cc1cc(O)c2c(=O)cc(-c3ccc(N(C)C)cc3)oc2c1-c1c(C)cc(O)c2c(=O)cc(-c3ccc(N(C)C)cc3)oc12", "note": "[compound 11, rac-2,2′-Bis(4-(dimethylamino)phenyl)-5,5′-dihydroxy-7,7′-dimethyl-4H,4′H-[8,8′-bichromene]-4,4′-dione]", "values": [
      {"measurement": "IC50", "setting": "[2]; Homo sapiens, HS27, 24 h, read-out: IC50 (Hs27)", "result": "> 200", "unit": "µM"},
      {"measurement": "IC50", "setting": "[3]; Homo sapiens, HeLa, 48 h, read-out: IC50 (HeLa)", "result": "> 100", "unit": "µM"},
      {"measurement": "ascorbic acid equivalent antioxidant capacity (AEAC)", "setting": "[1]", "result": "0.037 equiv ascorbic acid [mol mol^–"}
    ]},
    {"smiles": "COc1cc(C)c(-c2c(C)cc(OC)c3c(=O)cc(-c4ccc(C(F)(F)F)cc4)oc23)c2oc(-c3ccc(C(F)(F)F)cc3)cc(=O)c12", "note": "[9ad, rac-5,5′-Dimethoxy-7,7′-dimethyl-2,2′-bis(4-(trifluoromethyl)phenyl)-4H,4′H-[8,8′-bichromene]-4,4′-dione]", "values": [
      {"measurement": "cytotoxicity against Hs27 fibroblasts (in words)", "setting": "[2]", "result": "noncytotoxic"},
      {"measurement": "cytotoxicity against HeLa cells (in words)", "setting": "[3]", "result": "noncytotoxic"}
    ]},
    {"smiles": "COc1cc(C)c(-c2c(C)cc(OC)c3c(=O)cc(-c4ccc(N(C)C)cc4)oc23)c2oc(-c3ccc(N(C)C)cc3)cc(=O)c12", "note": "[9ac, rac-2,2′-Bis(4-(dimethylamino)phenyl)-5,5′-dimethoxy-7,7′-dimethyl-4H,4′H-[8,8′-bichromene]-4,4′-dione]", "values": [
      {"measurement": "stability in DMSO", "setting": "[4]", "result": "stable"},
      {"measurement": "ascorbic acid equivalent antioxidant capacity (AEAC)", "setting": "[1]", "result": "0.197 equiv ascorbic acid [mol mol^–"}
    ]},
    {"smiles": "COc1cc(OC)c2c(=O)cc(-c3ccc(C(F)(F)F)cc3)oc2c1-c1c(OC)cc(OC)c2c(=O)cc(-c3ccc(C(F)(F)F)cc3)oc12", "note": "[9bd, rac-5,5′,7,7′-Tetramethoxy-2,2′-bis(4-(trifluoromethyl)phenyl)-4H,4′H-[8,8′-bichromene]-4,4′-dione]", "values": [
      {"measurement": "cytotoxicity against Hs27 fibroblasts (in words)", "setting": "[2]", "result": "noncytotoxic"},
      {"measurement": "cytotoxicity against HeLa cells (in words)", "setting": "[3]", "result": "noncytotoxic"}
    ]},
    {"smiles": "COc1cc(C)cc2oc(-c3ccc(C(F)(F)F)cc3)cc(=O)c12", "note": "[8ad, 5-Methoxy-7-methyl-2-(4-(trifluoromethyl)phenyl)-4H-chromen-4-one]", "values": [
      {"measurement": "cytotoxicity against Hs27 fibroblasts (in words)", "setting": "[2]", "result": "noncytotoxic"},
      {"measurement": "cytotoxicity against HeLa cells (in words)", "setting": "[3]", "result": "noncytotoxic"}
    ]}
  ]
}
